From PubChem BioAssay come the findings set out here.

Activity calls are given as the source filed them.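 Rule for the calls, unless noted: active = Her2 level under about 52% in both replicate screens, with viability over 70% of control (limit read from the data); inconclusive = Her2 under the limit in one screen only, or viability under 70%; inactive = Her2 level above the set limit.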

A short description of experiment [1]: Her2 expression decrease, cell viability multiplex – SKBR3 breast tumor cells, AlphaScreen, ATP viability, primary screen (AID 461).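 For Her2 level: lower value means less Her2 protein in the cells.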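 For viability: percent of carrier control wells set as 100% viability.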 Conditions: SKBR3 Her2 protein level, 18-24 h, measured here: SKBR3 viability, ATP luminescence, at 10 µM. On the technique in general: Bead proximity is the source of the signal in Alpha formats.
Experiment [2] concerns the target Receptor tyrosine-protein kinase erbB-2 (Homo sapiens) (UniProt P04626). Described as above. Conditions: 18-24 h, at 10 µM, stronger effect = lower value.
Experiment [3] in a line: reduced viability of SK-BR-3 breast cancer cells – cell-based, 24 h, human, pilot screen (AID 572;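 active = viability at or below 10% of carrier control in both of two separate runs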;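 note: compound exposure lasted between 18 and 24 h rather than exactly 24 h; 100% = carrier-treated control wells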). The note with it: SK-BR-3 viability, CellTiter-Glo luminescence, at 10 µM, stronger effect = lower value. (In ATP-based viability assays light output follows the ATP content of the culture.)
Experiment [4] in a line: HUVEC growth inhibition – cell-based, human, primary screen (AID 575;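 active = viability at or below 30% in both replicate assays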;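 note: 100% = median of untreated cell wells with 0.1% DMSO on each plate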). The note with it: HUVEC proliferation, CellTiter-Glo luminescence, 72 h; at 10 µM; stronger effect = lower value. In outline:
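Assay system: primary human umbilical vein endothelial cells / Buffer or medium: endothelial basal medium with 2% FBS plus growth supplements / Compound dosing: one dose, 10 µM final, 0.1% DMSO / Timing: 72 h treatment at 37 °C / Signal: CTG luminescence / Benchmarks: 32 DMSO-only cell-control wells (high), 32 MePR drug-control wells (low) per plate / Plate: collagen-coated 384-well format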

A short description of experiment [5]: H69AR cell proliferation blockers – human, duplicate replicates, primary screen (AID 580;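 active = viability at or under a set limit in both replicates, limit being median viability minus 3 SD, cut at about 48% in these data, passing the limit was not always enough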;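 note: 100% = mean luminescence of untreated wells and 0% = no signal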). The note with it: H69AR lung tumor cells viability, ATP luminescence, 72 h; at 10 µM; stronger effect = lower value.
Experiment [6] can be described thus: MRP1 drug-resistance reversers in H69AR cells – cell-based, doxorubicin co-treatment, pilot screen (AID 601;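 active = viability loss from added drug above about 55%, and viability with drug at most 40%, in both replicates, limit read from the data, passing the limit was not always enough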). Conditions: CellTiter-Glo, 72 h, at 10 µM; for differential viability (reversal): stronger effect = higher value.
Experiment [7] is described as follows: yeast transport mutant growth inhibition pilot in 384-well plates, post-Golgi transport modulator project (AID 636; in the data active = inhibition above about 31%). The note with it: absorbance 615 nm, about 18 h, stronger effect = higher value.
A short description of experiment [8]: growth suppression of yeast trafficking mutant, preliminary HTS, modulators of trafficking downstream of Golgi apparatus project, 1536-format plate, OD 615 nm (AID 637; in the data active = inhibition above about 30%). The note with it: yeast transport mutant growth, absorbance 615 nm, 18 h; stronger effect = higher value.
[9] abbreviates: H69AR cells + 2 uM doxorubicin, measured here: viability with 2 uM doxorubicin, stronger effect = lower value.
Where [10] appears, read: H69AR cells, compound alone cytotoxicity.

Sequence of Receptor tyrosine-protein kinase erbB-2 (Homo sapiens) (P04626 whole entry, looked up): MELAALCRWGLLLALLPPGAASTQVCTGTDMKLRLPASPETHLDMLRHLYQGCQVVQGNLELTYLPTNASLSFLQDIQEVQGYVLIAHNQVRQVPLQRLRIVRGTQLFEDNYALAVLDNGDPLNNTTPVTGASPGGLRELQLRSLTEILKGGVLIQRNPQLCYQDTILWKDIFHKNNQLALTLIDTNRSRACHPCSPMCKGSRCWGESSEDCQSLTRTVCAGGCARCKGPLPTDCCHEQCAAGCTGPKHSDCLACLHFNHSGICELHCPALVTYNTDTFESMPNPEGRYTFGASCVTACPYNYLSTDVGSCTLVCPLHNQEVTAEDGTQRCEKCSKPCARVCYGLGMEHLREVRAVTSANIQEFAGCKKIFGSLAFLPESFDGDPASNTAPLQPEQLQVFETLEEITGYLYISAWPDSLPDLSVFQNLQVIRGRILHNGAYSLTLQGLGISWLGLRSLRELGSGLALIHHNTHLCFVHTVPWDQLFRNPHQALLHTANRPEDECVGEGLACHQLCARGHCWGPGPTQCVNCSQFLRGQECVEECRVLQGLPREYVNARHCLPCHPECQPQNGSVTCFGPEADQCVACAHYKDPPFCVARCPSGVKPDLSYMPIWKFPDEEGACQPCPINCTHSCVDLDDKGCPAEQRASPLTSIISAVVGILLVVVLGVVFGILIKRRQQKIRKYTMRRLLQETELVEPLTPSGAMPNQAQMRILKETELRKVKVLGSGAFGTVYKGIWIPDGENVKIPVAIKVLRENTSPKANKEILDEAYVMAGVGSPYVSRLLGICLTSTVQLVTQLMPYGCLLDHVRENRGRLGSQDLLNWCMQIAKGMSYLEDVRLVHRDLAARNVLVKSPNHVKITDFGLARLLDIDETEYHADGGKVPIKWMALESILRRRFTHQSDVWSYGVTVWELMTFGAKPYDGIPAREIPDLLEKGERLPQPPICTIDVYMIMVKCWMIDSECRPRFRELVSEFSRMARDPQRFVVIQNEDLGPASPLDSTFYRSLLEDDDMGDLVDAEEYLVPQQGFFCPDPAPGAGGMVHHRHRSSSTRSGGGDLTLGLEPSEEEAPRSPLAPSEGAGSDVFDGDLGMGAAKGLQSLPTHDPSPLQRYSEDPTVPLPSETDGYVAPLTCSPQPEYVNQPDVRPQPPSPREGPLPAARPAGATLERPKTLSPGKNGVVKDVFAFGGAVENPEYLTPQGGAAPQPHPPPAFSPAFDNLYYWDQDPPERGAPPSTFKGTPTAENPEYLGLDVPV

As for `Cc1cc(Cl)ccc1NC(=O)CSc1nnc(Cc2cccs2)n1Cc1ccco1`, the viability (usually a read-out of living cells in per cent, often relative to untreated cells) in experiment [1] is 77.5%; in experiment [3], 77.5% (inactive); in experiment [4] it was 68.3% (inactive); in experiment [5], 77.2% (inactive); in experiment [6] (setting [9]), 85.5%; in experiment [6] (setting [10]) it was 77.2%. For the same molecule, the Her2 level in experiment [2] is 95.5% (inactive). Besides, in experiment [6] (H69AR cells + 2 uM doxorubicin), the differential viability (reversal) was -8.29% (inactive). Besides, the inhibition – broadly, the drop in the measured response relative to a control, in per cent – was -3.92% (inactive) in experiment [7] and 1.97% (inactive) in experiment [8].

`CC(Oc1ccccc1)C(=O)Nc1ccc(S(=O)(=O)NCC2CCCO2)cc1` (stereo not given): the viability in experiment [1] is 89.5%; in experiment [3], 89.5% (inactive); in experiment [4] it was 101% (inactive); in experiment [5], 98.7% (inactive); in experiment [6] (setting [9]) it was 94.6%; in experiment [6] (setting [10]) it was 98.7%. Also, the Her2 level in experiment [2] is 94.5% (inactive). For the same molecule, in experiment [6] (H69AR cells + 2 uM doxorubicin), the differential viability (reversal) is 4.12% (inactive). The inhibition was -1.73% (inactive) in experiment [7] and -5.71% (inactive) in experiment [8].

In the case of `Cc1cc(C)n2nc(SCC(=O)N(C)c3ccccc3)nc2n1`, the viability in experiment [1] was 89.5%; in experiment [3], 89.5% (inactive); in experiment [4], 94.8% (inactive); in experiment [5], 104% (inactive); in experiment [6] (setting [9]), 102%; in experiment [6] (setting [10]) it was 104%. The Her2 level in experiment [2] was 87% (inactive). In experiment [6] (H69AR cells + 2 uM doxorubicin), the differential viability (reversal) was 1.41% (inactive). For the same molecule, the inhibition in experiment [7] was -7.57% (inactive); in experiment [8], 6.39% (inactive).

For the molecule `CC1(C)Cc2noc(N)c2C(C)(C)N1OC(=O)c1cccs1`, the viability in experiment [1] was 103%; in experiment [3], 103% (inactive); in experiment [4] it was 99.1% (inactive); in experiment [5], 102% (inactive); in experiment [6] (setting [9]) it was 94.2%; in experiment [6] (setting [10]), 102%. Also, in experiment [2], the Her2 level is 95.5% (inactive). The differential viability (reversal) in experiment [6] (H69AR cells + 2 uM doxorubicin) is 8.28% (inactive). Further, the inhibition in experiment [7] was -4.08% (inactive); in experiment [8] it was -5.08% (inactive).

Regarding `CCN1CCN(C(=O)c2cc3c(=O)n(C)c4ccccc4c3n2C)CC1`, the viability in experiment [1] was 110%; in experiment [3], 110% (inactive); in experiment [4] it was 88.2% (inactive); in experiment [5], 77.6% (inactive); in experiment [6] (setting [9]) it was 86.9%; in experiment [6] (setting [10]), 77.6%. The Her2 level in experiment [2] is 94% (inactive). For the same molecule, the differential viability (reversal) in experiment [6] (H69AR cells + 2 uM doxorubicin) is -9.27% (inactive). Further, the inhibition in experiment [7] was 0.4% (inactive); in experiment [8], -1.33% (inactive).

On to `CC(CCc1ccccc1)NC(=O)c1ccc(Br)o1` (stereo not given), for which the viability is 110% in experiment [1]; 110% (inactive) in experiment [3]; 88.5% (inactive) in experiment [4]; 93.5% (inactive) in experiment [5]; 84% in experiment [6] (setting [9]); 93.5% in experiment [6] (setting [10]). Besides, the Her2 level in experiment [2] was 86% (inactive). In addition, the differential viability (reversal) in experiment [6] (H69AR cells + 2 uM doxorubicin) is 9.45% (inactive). For the same molecule, the inhibition in experiment [7] was -4.93% (inactive); in experiment [8], 0.63% (inactive).

Regarding `Nc1nonc1-c1noc(-c2ccccc2Br)n1`, the viability in experiment [1] is 112%; in experiment [3], 112% (inactive); in experiment [4], 54.7% (inactive); in experiment [5] it was 95.1% (inactive); in experiment [6] (setting [9]) it was 92%; in experiment [6] (setting [10]), 95.1%. Further, the Her2 level in experiment [2] is 76.5% (inactive). Also, the differential viability (reversal) in experiment [6] (H69AR cells + 2 uM doxorubicin) was 3.17% (inactive). Besides, the results for the inhibition in experiment [7] and in experiment [8] were -6.62% (inactive) and 5.67% (inactive), respectively.

Turning to `CCOC(=O)CCNC(=O)Nc1ccc2nc(C)n(Cc3ccccc3Cl)c(=O)c2c1`, the viability in experiment [1] was 87%; in experiment [3], 87% (inactive); in experiment [4] it was 92.9% (inactive); in experiment [5], 94.9% (inactive); in experiment [6] (setting [9]), 87%; in experiment [6] (setting [10]) it was 94.9%. Also, the Her2 level in experiment [2] was 110% (inactive). Also, the differential viability (reversal) in experiment [6] (H69AR cells + 2 uM doxorubicin) is 7.92% (inactive). Besides, the inhibition in experiment [7] was -0.92% (inactive); in experiment [8], 1.67% (inactive).

With `CN1CCN(C(=O)C2(NC(=O)Nc3cccc(F)c3)CCCCC2)CC1`, the viability was 81% in experiment [1]; 81% (inactive) in experiment [3]; 97.4% (inactive) in experiment [4]; 93.9% (inactive) in experiment [5]; 103% in experiment [6] (setting [9]); 93.9% in experiment [6] (setting [10]). Besides, the Her2 level in experiment [2] is 97% (inactive). The differential viability (reversal) in experiment [6] (H69AR cells + 2 uM doxorubicin) is -9.36% (inactive). In addition, the inhibition was -3.65% (inactive) in experiment [7] and -3.02% (inactive) in experiment [8].

Take `C1=Nc2c(NCc3ccccc3)ncnc2Oc2ccccc21`: the viability was 83% in experiment [1]; 83% (inactive) in experiment [3]; 80.6% (inactive) in experiment [4]; 91.7% (inactive) in experiment [5]; 83.7% in experiment [6] (setting [9]); 91.7% in experiment [6] (setting [10]). In experiment [2], the Her2 level was 84.5% (inactive). Moreover, the differential viability (reversal) in experiment [6] (H69AR cells + 2 uM doxorubicin) is 7.99% (inactive). Also, the results for the inhibition in experiment [7] and in experiment [8] were 2.13% (inactive) and 0.16% (inactive), respectively.

Regarding `CCOC(=O)N1CCN(C(=O)CN(C)S(=O)(=O)c2ccc(OC)c(OC)c2)CC1`, the viability was 100% in experiment [1]; 100% (inactive) in experiment [3]; 104% (inactive) in experiment [4]; 91.5% (inactive) in experiment [5]; 88.3% in experiment [6] (setting [9]); 91.5% in experiment [6] (setting [10]). The Her2 level in experiment [2] is 94.5% (inactive). Besides, the differential viability (reversal) in experiment [6] (H69AR cells + 2 uM doxorubicin) was 3.21% (inactive). Further, the figures for the inhibition in experiment [7] and in experiment [8] were -6.84% (inactive) and 1.97% (inactive), respectively.

As for `Cc1cccc(NC(=O)CC2NC3CCCCC3NC2=O)c1` (stereo not given), the viability in experiment [1] is 99.5%; in experiment [3], 99.5% (inactive); in experiment [4] it was 96.7% (inactive); in experiment [5], 93.6% (inactive); in experiment [6] (setting [9]) it was 90.7%; in experiment [6] (setting [10]), 93.6%. The Her2 level in experiment [2] was 102% (inactive). In addition, the differential viability (reversal) in experiment [6] (H69AR cells + 2 uM doxorubicin) was 2.89% (inactive). The inhibition in experiment [7] was -3.42% (inactive); in experiment [8] it was -1.17% (inactive).

On to `COc1ccc(CC(=O)OCn2nnc3ccccc3c2=O)cc1`, for which the viability is 101% in experiment [1]; 101% (inactive) in experiment [3]; 90.5% (inactive) in experiment [4]; 98% (inactive) in experiment [5]; 101% in experiment [6] (setting [9]); 98% in experiment [6] (setting [10]). Further, the Her2 level in experiment [2] is 86% (inactive). The differential viability (reversal) in experiment [6] (H69AR cells + 2 uM doxorubicin) is -3.25% (inactive). For the same molecule, the values for the inhibition in experiment [7] and in experiment [8] were -5.6% (inactive) and -5.56% (inactive), respectively.

In the case of `Cc1sc2ncnc(SCC(=O)N3CCCC3)c2c1C`, the viability is 124% in experiment [1]; 124% (inactive) in experiment [3]; 78.1% (inactive) in experiment [4]; 93% (inactive) in experiment [5]; 83.3% in experiment [6] (setting [9]); 93% in experiment [6] (setting [10]). Moreover, the Her2 level in experiment [2] was 95.5% (inactive). Besides, in experiment [6] (H69AR cells + 2 uM doxorubicin), the differential viability (reversal) was 9.69% (inactive). The results for the inhibition in experiment [7] and in experiment [8] were -2.08% (inactive) and 6.39% (inactive), respectively.

Regarding `Cc1c(NC(=O)c2coc(=O)c(Br)c2)c(=O)n(-c2ccccc2)n1C`, the viability was 85% in experiment [1]; 85% (inactive) in experiment [3]; 72.9% (inactive) in experiment [4]; 1.47% (active) in experiment [5]; 1.64% in experiment [6] (setting [9]); 1.47% in experiment [6] (setting [10]). The Her2 level in experiment [2] is 27.5% (active). For the same molecule, the differential viability (reversal) in experiment [6] (H69AR cells + 2 uM doxorubicin) is -0.165% (inactive). The inhibition was -4.55% (inactive) in experiment [7] and -4.92% (inactive) in experiment [8].
